From ChEMBL document CHEMBL5344415, “Synthesis and Characterization of Phenylalanine Amides Active against Mycobacterium abscessus and Other Mycobacteria” (J Med Chem, 2023)
In brackets after ≈: the same amount, converted by molar mass.

Key:
[1] = system: Mycobacteroides abscessus; assay: Antibacterial activity against MMV688845-resistant Mycobacterium abscessus Bamboo 845R-2.1 harboring rpoB/beta subunit P473L mutation assessed as bacterial growth inhibition incubated for 3 days by optical density based analysis; assay type: functional; settings: Bamboo 845R-2.1, 72 h, time 3 day
In short: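 Tenfold-point twofold dilution series in 7H9, final DMSO 1 %. Final ranges typically 50–0.098 or 6.25–0.012 μM. Mid-log culture added to an initial OD₆₀₀ of 0.05 (5*10⁶ CFU/mL). Incubated 3 days at 37 °C with shaking at 110 rpm. Growth taken as OD₆₀₀ on day 3 minus day 0, as % of drug-free wells. MIC₉₀ read visually from the curves. Clarithromycin as control. Two biological replicates, averaged.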

MCF7 = assay: Cytotoxicity against human MCF7 cells assessed as reduction in cell viability incubated for 72 hrs by SRB assay; assay type: toxicity, cell-based
HEK293 = assay: Cytotoxicity against HEK293 cells assessed as reduction in cell viability incubated for 72 hrs by SRB assay; assay type: toxicity, cell-based, Homo sapiens
[2] = system: Mycobacterium intracellulare; assay: Antibacterial activity against Mycobacterium intracellulare ATCC 35761 expressing tomato RFP assessed as bacterial growth inhibition incubated for 5 days in 7H9 medium by RFP fluorescence based broth microdilution method; assay type: functional; settings: ATCC 35761, 120 h, time 5 day
In short: (§1)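 Broth microdilution in 7H9 with 10 % ADS and 0.05 % Tween 80. Twofold nine-point dilution series. Inoculum 5 x 10⁵ cells/mL taken from a mid-log preculture. Incubation at 37 °C, 3 days for M. smegmatis and M. abscessus, 5 days for M. intracellulare. Read-out by RFP fluorescence (ex 544/em 590 nm). Controls were 1 % DMSO and 100 μM amikacin. MIC₉₀ from duplicates, averaged.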

[3] = system: Mycobacteroides abscessus; assay: Antibacterial activity against Mycobacterium abscessus ATCC 19977 expressing tomato RFP assessed as bacterial growth inhibition incubated for 3 days in MHII medium by RFP fluorescence based broth microdilution method; assay type: functional; settings: ATCC 19977, 72 h, time 3 day
In short: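 Broth microdilution in MHII broth with 0.05 % Tween 80, against the RFP-expressing strain. Twofold nine-point dilution series. Inoculum 5 x 10⁵ cells/mL from a mid-log preculture. Incubated 3 days at 37 °C. Read-out by RFP fluorescence (ex 544/em 590 nm). Controls were 1 % DMSO and 100 μM amikacin. MIC₉₀ from duplicates, averaged.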

HeLa = assay: Cytotoxicity against human HeLa cells assessed as reduction in cell viability incubated for 72 hrs by SRB assay; assay type: toxicity, cell-based
A2780 = assay: Cytotoxicity against human A2780 cells assessed as reduction in cell viability incubated for 72 hrs by SRB assay; assay type: toxicity, cell-based
[4] = Cytotoxicity against mouse NIH3T3 cells assessed as reduction in cell viability incubated for 72 hrs by SRB assay; assay type: toxicity, cell-based; settings: mouse, NIH3T3 cells
[5] = system: Mycobacteroides abscessus; assay: Antibacterial activity against Mycobacterium abscessus ATCC 19977 expressing tomato RFP infected in human THP-1 cells assessed as bacterial growth inhibition incubated for 4 days in RPMI medium by RFP fluorescence based assay; assay type: functional; settings: ATCC 19977, 96 h, time 4 day
In short: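 RFP M. abscessus washed, moved into RPMI, filtered through 5 µm and opsonised with 10 % human serum for 30 min. THP-1 cells infected at MOI 5:1 with PMA 40 ng/mL for 4 h at 37 °C, then washed. Infected cells (1x10⁵/well) given a ten-point twofold series. Incubated 4 days at 37 °C, 5 % CO₂. Cells PFA-fixed and DAPI-stained. RFP quantified by imaging. Controls were DMSO and 1.5 µM bedaquiline. Duplicate.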

[6] = system: Mycobacterium tuberculosis; assay: Antibacterial activity against Mycobacterium tuberculosis H37Rv ATCC 27294 assessed as bacterial growth inhibition incubated for 7 days in 7H9 medium by optical density based microplate reader analysis; assay type: functional; settings: H37Rv ATCC 27294, 168 h, time 7 day
In short: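 Compounds serially diluted in flat-bottom 96-well plates. Mid-log culture mixed in to a final OD₆₀₀ of 0.05. Sealed plates incubated in humidified boxes at 37 °C for 7 days with shaking at 80 rpm. Turbidity read at 600 nm. MIC₉₀ taken from dose–response curves. Two biological replicates, averaged.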

[7] = system: Mycobacteroides abscessus; assay: Antibacterial activity against Mycobacterium abscessus Bamboo harboring inactive clarithromycin-sensitive erm41 C28 sequevar assessed as bacterial growth inhibition incubated for 3 days in 7H9 medium by optical density based method; assay type: functional; settings: 72 h, time 3 day
HT-29 = assay: Cytotoxicity against human HT-29 cells assessed as reduction in cell viability incubated for 72 hrs by SRB assay; assay type: toxicity, cell-based
[8] = system: Mycobacteroides abscessus; assay: Bactericidal activity against Mycobacterium abscessus ATCC 19977 assessed as reduction in viable bacteria at 6.25 uM incubated for 4 days by microplate dilution assay relative to control; assay type: functional; settings: time 4 day
[9] = Kinetic solubility of compound in PBS at 0.78 to 500 uM measured immediately by nephelometric method; assay type: physicochemical; settings: buffer, dose 0.78-500 µM
In short: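 DMSO stocks prediluted in DMSO, then diluted 1:50 into PBS (2 % DMSO final) and read immediately by nephelometry at 0.78–500 μM; blank-corrected data fitted by segmental regression; quadruplicates from one stock.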

A-375 = assay: Cytotoxicity against human A-375 cells assessed as reduction in cell viability incubated for 72 hrs by SRB assay; assay type: toxicity, cell-based
[10] = system: Mycobacteroides abscessus; assay: Bactericidal activity against Mycobacterium abscessus ATCC 19977 assessed as reduction in viable bacteria at 3.13 uM incubated for 4 days by microplate dilution assay relative to control; assay type: functional; settings: time 4 day
In short: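 After 4 days in the microplate dilution assay, 10 µl samples (undiluted or 1:100) were plated on 7H10 with glycerol, ADS and 400 µg/mL hygromycin. Colonies counted after 4 days at 37 °C. Done in triplicate. CFU/mL compared with the inoculum counted before incubation.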

[11] = system: Mycobacteroides abscessus; assay: Antibacterial activity against Mycobacterium abscessus ATCC 19977 expressing tomato RFP assessed as bacterial growth inhibition incubated for 3 days in 7H9 medium by RFP fluorescence based broth microdilution method; assay type: functional; settings: ATCC 19977, 72 h, time 3 day; in short: as §1
[12] = system: Mycolicibacterium smegmatis; assay: Antibacterial activity against Mycobacterium smegmatis mc2 155 expressing tomato RFP assessed as bacterial growth inhibition incubated for 3 days in 7H9 medium by RFP fluorescence based broth microdilution method; assay type: functional; settings: mc2 155, 72 h, time 3 day; in short: as §1

Row | Structure (SMILES) | MIC90 [1] | EC50 (MCF7) | EC50 (HEK293) | MIC90 [2] | MIC90 [3] | EC50 (HeLa) | EC50 (A2780) | EC50 at 72 h [4] | MIC50 [5] | MIC90 [5] | MIC90 [6] | MIC50 [7] | MIC90 [7] | EC50 (HT-29) | Activity [8] | Kinetic_solubility [9] | EC50 (A-375) | Activity [10] | MIC90 [11] | MIC90 [12]
1 | CC[C@H]1OC(=O)[C@H](C)[C@@H](O[C@H]2C[C@@](C)(OC)[C@@H](O)[C@H](C)O2)[C@H](C)[C@@H](O[C@@H]2O[C@H](C)C[C@H](N(C)C)[C@H]2O)[C@](C)(OC)C[C@@H](C)C(=O)[C@H](C)[C@@H](O)[C@]1(C)O [CLARITHROMYCIN] | 0.27 µM (≈ 0.202 µg/mL) |  |  |  |  |  |  |  |  |  |  |  |  |  |  |  |  |  |  | 
2 | O=C(N[C@H](Cc1ccccc1)C(=O)Nc1ccccc1N1CCS(=O)(=O)CC1)c1cccs1 |  | > 30 µM | > 30 µM | 0.1 µM (≈ 0.0484 µg/mL) | 3.13 µM (≈ 1.51 µg/mL) | > 30 µM | 23.6 µM | > 30 µM | 0.78 µM (≈ 0.377 µg/mL) | 6.25 µM (≈ 3.02 µg/mL) | 0.2 µM (≈ 0.0967 µg/mL) | 0.24 µM (≈ 0.116 µg/mL) | 1.7 µM (≈ 0.822 µg/mL) | > 30 µM | 99% | 62 µM | > 30 µM | 95% | 3.13 µM (≈ 1.51 µg/mL) | 1.56 µM (≈ 0.754 µg/mL)
3 | O=C(N[C@H](Cc1ccc(O)cc1)C(=O)Nc1cc(F)ccc1N1CCS(=O)(=O)CC1)c1ccccc1F |  | > 30 µM | > 30 µM | 0.2 µM (≈ 0.106 µg/mL) | 6.25 µM (≈ 3.31 µg/mL) | > 30 µM | > 30 µM | > 30 µM | 3.13 µM (≈ 1.66 µg/mL) | 25 µM (≈ 13.2 µg/mL) | 0.78 µM (≈ 0.413 µg/mL) | 1.1 µM (≈ 0.583 µg/mL) | 13 µM (≈ 6.88 µg/mL) | > 30 µM |  | 158 µM | > 30 µM |  | 6.25 µM (≈ 3.31 µg/mL) | 6.25 µM (≈ 3.31 µg/mL)
4 | O=C(N[C@H](Cc1ccccc1)C(=O)Nc1ccccc1N1CCSCC1)c1ccccc1F |  | 13.6 µM | 6.3 µM | 0.78 µM (≈ 0.362 µg/mL) | 50 µM (≈ 23.2 µg/mL) | > 30 µM | 14.9 µM | > 30 µM | 12.5 µM (≈ 5.79 µg/mL) | > 100 µM | 6.25 µM (≈ 2.9 µg/mL) | 3 µM (≈ 1.39 µg/mL) | 18 µM (≈ 8.34 µg/mL) | > 30 µM |  | 28 µM | 18.6 µM |  | 12.5 µM (≈ 5.79 µg/mL) | 3.13 µM (≈ 1.45 µg/mL)
5 | CO[C@H]1/C=C/O[C@@]2(C)Oc3c(C)c(O)c4c(c3C2=O)C2=NC3(CCN(CC(C)C)CC3)NC2=C(NC(=O)/C(C)=C\C=C\[C@H](C)[C@H](O)[C@@H](C)[C@@H](O)[C@@H](C)[C@H](OC(C)=O)[C@@H]1C)C4=O [RIFABUTIN] | 1.1 µM (≈ 0.932 µg/mL) |  |  |  |  |  |  |  |  |  |  |  | 3 µM (≈ 2.54 µg/mL) |  |  |  |  |  |  | 
6 | O=C(N[C@H](Cc1ccsc1)C(=O)Nc1ccccc1N1CC[S+]([O-])CC1)c1ccccc1F |  | > 30 µM |  | 0.2 µM (≈ 0.0971 µg/mL) | 12.5 µM (≈ 6.07 µg/mL) | > 30 µM | > 30 µM | > 30 µM | 6.25 µM (≈ 3.04 µg/mL) | 50 µM (≈ 24.3 µg/mL) | 3.13 µM (≈ 1.52 µg/mL) | 1.5 µM (≈ 0.728 µg/mL) | 4.4 µM (≈ 2.14 µg/mL) | > 30 µM |  | 96 µM | > 30 µM |  | 6.25 µM (≈ 3.04 µg/mL) | 1.56 µM (≈ 0.758 µg/mL)
7 | O=C(N[C@H](Cc1ccsc1)C(=O)Nc1ccccc1N1CCOCC1)c1cccs1 |  | > 30 µM |  | 1.56 µM (≈ 0.689 µg/mL) | 12.5 µM (≈ 5.52 µg/mL) | > 30 µM | > 30 µM | > 30 µM | 12.5 µM (≈ 5.52 µg/mL) | 50 µM (≈ 22.1 µg/mL) | 3.13 µM (≈ 1.38 µg/mL) | 2.3 µM (≈ 1.02 µg/mL) | 7 µM (≈ 3.09 µg/mL) | > 30 µM |  | 30 µM | > 30 µM |  | 12.5 µM (≈ 5.52 µg/mL) | 1.56 µM (≈ 0.689 µg/mL)
8 | O=C(N[C@H](Cc1cccs1)C(=O)Nc1ccccc1N1CC[S+]([O-])CC1)c1ccccc1F |  | 28.9 µM |  | 0.2 µM (≈ 0.0971 µg/mL) | 12.5 µM (≈ 6.07 µg/mL) | > 30 µM | 29 µM | > 30 µM | 6.25 µM (≈ 3.04 µg/mL) | 50 µM (≈ 24.3 µg/mL) | 1.56 µM (≈ 0.758 µg/mL) | 1.8 µM (≈ 0.874 µg/mL) | 6.5 µM (≈ 3.16 µg/mL) | > 30 µM |  | 96 µM | 29.3 µM |  | 6.25 µM (≈ 3.04 µg/mL) | 1.56 µM (≈ 0.758 µg/mL)
9 | O=C(N[C@H](Cc1cccs1)C(=O)Nc1ccccc1N1CCOCC1)c1ccccc1F |  | > 30 µM |  | 0.78 µM (≈ 0.354 µg/mL) | 12.5 µM (≈ 5.67 µg/mL) | > 30 µM | > 30 µM | > 30 µM | 6.25 µM (≈ 2.83 µg/mL) | 25 µM (≈ 11.3 µg/mL) | 3.13 µM (≈ 1.42 µg/mL) | 2 µM (≈ 0.907 µg/mL) | 7 µM (≈ 3.17 µg/mL) | > 30 µM |  | 39 µM | > 30 µM |  | 6.25 µM (≈ 2.83 µg/mL) | 1.56 µM (≈ 0.708 µg/mL)
10 | O=C(N[C@H](Cc1ccccc1)C(=O)Nc1ccccc1N1CCSCC1)c1cccs1 |  | 16.4 µM | 19.1 µM | 0.78 µM (≈ 0.352 µg/mL) | 50 µM (≈ 22.6 µg/mL) | > 30 µM | 19.8 µM | > 30 µM | 12.5 µM (≈ 5.65 µg/mL) | > 100 µM | 6.25 µM (≈ 2.82 µg/mL) | 2.5 µM (≈ 1.13 µg/mL) | 14 µM (≈ 6.32 µg/mL) | > 30 µM |  | 34 µM | > 30 µM |  | 12.5 µM (≈ 5.65 µg/mL) | 3.13 µM (≈ 1.41 µg/mL)
